The species named for test [1] is Cavia porcellus. Nature of the test: Percent decrease in tonic contractile response in guinea pig ileal longitudinal smooth muscle. The format is functional. As to conditions: Muscle tissue. The essentials:
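Guinea pig ileum longitudinal smooth muscle, tonic (slow) contraction evoked by carbachol at 1.6 × 10^-7 M (muscarinic, Ca²⁺-dependent). Test compound applied over a dose range. Concentration giving 50% inhibition (IC50 ± SEM, n = 3-18) read graphically from the dose-response curve.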

The species named for test [2] is Cavia porcellus. Kind of test: Calcium channel agonist activity as percent increase in tonic contractile response in guinea pig left atrium. Type of test: functional. The note with it: Cardiac atrium. The essentials:
(§1)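 Racemic test compounds on isolated guinea pig left atrium, scored as positive inotropic (contractile) response. Dose-response curves constructed. EC50 (± SEM) taken graphically as the molar concentration producing 50% of the maximum contractile increase; number of experiments reported.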

The species named for test [3] is Cavia porcellus. Nature of the test: Calcium channel agonist activity as percent increase in tonic contractile response in guinea pig left atrium, Weak agonist. The format is functional, Cardiac atrium. The procedure, abridged:
as §1

The species entered for test [4] is Cavia porcellus. Kind of test: Calcium channel agonist activity as percent increase in tonic contractile response in guinea pig left atrium, Weak antagonist. Type of test: functional, Cardiac atrium.

The text below walks through data of ChEMBL document CHEMBL1131229, “Synthesis, rotamer orientation, and calcium channel modulation activities of alkyl and 2-phenethyl 1,4-dihydro-2,6-dimethyl-3-nitro-4-(3- or 6-substituted-2-pyridyl)-5-pyridinecarboxylates” (J Med Chem, 1998).

pEC50, pIC50: −log10 of the molar value.

What is called pIC50 is −log10 of the IC50, conventionally taken in molar units. High values mean a small IC50, low ones a large IC50. The pEC50 is −log10 of the EC50, conventionally taken in molar units.

As for `CC1=NC(C)=C([N+](=O)[O-])C(c2ncccc2C)/C1=C(/O)OC(C)C` (centres undefined), in test [1], the negative logarithm of the IC50 (pIC50) was 5.55. The pEC50 in test [2] was 5.00.

On to `CC1=NC(C)=C([N+](=O)[O-])C(c2ccccn2)/C1=C(/O)OCCc1ccccc1` (centres undefined), for which the pIC50 in test [1] is 6.19.

In test [1], `CC1=NC(C)=C([N+](=O)[O-])C(c2cccc(C)n2)/C1=C(/O)OCCc1ccccc1` (centres undefined) showed a pIC50 of 5.00.

Turning to `CC1=NC(C)=C([N+](=O)[O-])C(c2ncccc2C(F)(F)F)/C1=C(/O)OCCc1ccccc1` (centres undefined), the pIC50 in test [1] was under 4.22.

In the case of `CC1=NC(C)=C([N+](=O)[O-])C(c2ncccc2-c2ccccc2)/C1=C(/O)OCCc1ccccc1` (centres undefined), the pIC50 in test [1] was 5.47.

Molecule `CC1=NC(C)=C([N+](=O)[O-])C(c2ncccc2Cl)/C1=C(/O)OCCc1ccccc1` (centres undefined) gave a pIC50 in test [1] of 5.29.

Molecule `CCO/C(O)=C1/C(C)=NC(C)=C([N+](=O)[O-])C1c1cccc(C)n1` (centres undefined) showed a negative-log IC50 (pIC50) in test [1] of 4.76. In test [2], the pEC50 was 4.91.

`CC1=NC(C)=C([N+](=O)[O-])C(c2cccc(-c3ccccc3)n2)/C1=C(/O)OCCc1ccccc1` (centres undefined) gave a pIC50 in test [1] of 5.08.

In test [1], `CC1=NC(C)=C([N+](=O)[O-])C(c2ncccc2C)/C1=C(/O)OCCc1ccccc1` (centres undefined) had a negative logarithm of the IC50 (pIC50) of 5.27.

Turning to `CO/C(O)=C1/C(C)=NC(C)=C([N+](=O)[O-])C1c1cccc(C)n1` (centres undefined), the pIC50 in test [1] is 5.64. Further, the EC50 result in test [3] was “Partial agonist”.

`COC(=O)C1=C(C)NC(C)=C(C(=O)OC)C1c1ccccc1[N+](=O)[O-]` [NIFEDIPINE] showed a pIC50 in test [1] of 7.85.

In test [1], `CC1=NC(C)=C([N+](=O)[O-])C(c2cccc(Cl)n2)/C1=C(/O)OC(C)C` (centres undefined) showed a pIC50 of 4.78. For the same molecule, in test [2], the negative logarithm of the EC50 (pEC50) is 5.22.

In turn, `CC1=NC(C)=C([N+](=O)[O-])C(c2cccc([N+](=O)[O-])n2)/C1=C(/O)OCCc1ccccc1` (centres undefined) gave a negative logarithm of the IC50 (pIC50) in test [1] of 5.32.

In test [1], `CC1=NC(C)=C([N+](=O)[O-])C(c2cccc(C(F)(F)F)n2)/C1=C(/O)OCCc1ccccc1` (centres undefined) gave a pIC50 of 5.85.

As for `CC1=NC(C)=C([N+](=O)[O-])C(c2cccc(Cl)n2)/C1=C(/O)OCCc1ccccc1` (centres undefined), in test [1], the pIC50 was 5.82.

`CC1=NC(C)=C([N+](=O)[O-])C(c2ncccc2[N+](=O)[O-])/C1=C(/O)OCCc1ccccc1` (centres undefined): in test [1], the pIC50 was 4.11.

In the case of `CC1=NC(C)=C([N+](=O)[O-])C(c2cccc(C)n2)/C1=C(/O)OC(C)C` (centres undefined), the negative logarithm of the IC50 (pIC50) in test [1] is 4.60. For the same molecule, the pEC50 in test [2] was 5.74.

In test [1], `CC1=NC(C)=C([N+](=O)[O-])C(c2ncccc2[N+](=O)[O-])/C1=C(/O)OC(C)C` (centres undefined) gave a negative logarithm of the IC50 (pIC50) of 5.42. Further, the EC50 result in test [4] is listed as “Partial antagonist”.
